Source: ChEMBL document CHEMBL1150387, “Development and experimental validation of a docking strategy for the generation of kinase-targeted libraries” (J Med Chem, 2008)

Experiments:
[1] = biological target: Insulin-like growth factor 1 receptor (Homo sapiens) (UniProt P08069); test: Inhibition of IGF1R at 10 uM by HTRF assay relative to control
In short: (§1)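 HTRF kinase assay, one panel of kinases. Inhibitor stock 50 µM in 100% DMSO; tested at 10 µM. ATP and substrate at final levels near Km. Final buffer: 50 mM Hepes/NaOH pH 7.4, 40 µM Na3VO4, 0.005% Tween-20, 1 mM DTT, MnCl2 or MgCl2 at kinase-dependent levels. Started by adding ATP/substrate. Reaction run at room temperature, time varied by kinase. Detection mix in 50 mM Hepes pH 7.4, 0.1% BSA, 150 mM KF, incubated ≥1 h at room temperature. Activity expressed as % of uninhibited control; n=2.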

[2] = biological target: T1, Ephrin type-B receptor 4 (Homo sapiens) (UniProt P54760); test: Inhibition of EphB4 at 10 uM by HTRF assay relative to control; in short: as §1
T1 sequence (whole entry): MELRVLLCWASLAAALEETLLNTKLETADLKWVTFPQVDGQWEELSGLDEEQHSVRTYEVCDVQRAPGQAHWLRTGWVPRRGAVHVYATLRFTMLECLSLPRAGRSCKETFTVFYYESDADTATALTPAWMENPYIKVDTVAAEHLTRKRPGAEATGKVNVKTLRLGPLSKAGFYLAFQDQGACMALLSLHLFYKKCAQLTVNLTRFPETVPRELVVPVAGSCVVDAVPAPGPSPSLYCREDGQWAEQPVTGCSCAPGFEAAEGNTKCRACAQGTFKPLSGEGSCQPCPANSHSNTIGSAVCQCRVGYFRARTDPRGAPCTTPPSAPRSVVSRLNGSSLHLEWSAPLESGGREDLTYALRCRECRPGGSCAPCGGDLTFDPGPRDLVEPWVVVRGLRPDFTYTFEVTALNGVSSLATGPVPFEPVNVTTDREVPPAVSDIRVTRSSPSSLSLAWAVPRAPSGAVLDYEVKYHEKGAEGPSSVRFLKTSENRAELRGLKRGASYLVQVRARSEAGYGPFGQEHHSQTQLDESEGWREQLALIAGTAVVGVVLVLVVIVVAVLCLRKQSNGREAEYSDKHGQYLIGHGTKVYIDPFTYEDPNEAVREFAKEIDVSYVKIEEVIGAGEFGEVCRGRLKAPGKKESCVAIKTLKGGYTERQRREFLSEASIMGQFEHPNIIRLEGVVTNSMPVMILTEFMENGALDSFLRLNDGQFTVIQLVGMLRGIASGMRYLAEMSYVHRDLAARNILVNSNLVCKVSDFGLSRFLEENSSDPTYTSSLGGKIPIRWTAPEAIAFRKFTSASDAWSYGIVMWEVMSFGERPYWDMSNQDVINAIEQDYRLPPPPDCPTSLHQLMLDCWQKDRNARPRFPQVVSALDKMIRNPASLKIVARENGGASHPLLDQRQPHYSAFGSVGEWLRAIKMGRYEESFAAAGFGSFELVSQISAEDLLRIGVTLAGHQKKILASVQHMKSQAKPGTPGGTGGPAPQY

[3] = biological target: Cyclin-dependent kinase 1 (Homo sapiens) (UniProt P06493); test: Inhibition of CDK1 at 10 uM by HTRF assay relative to control; in short: as §1
Sequence of Cyclin-dependent kinase 1 (Homo sapiens) (P06493 whole entry, looked up): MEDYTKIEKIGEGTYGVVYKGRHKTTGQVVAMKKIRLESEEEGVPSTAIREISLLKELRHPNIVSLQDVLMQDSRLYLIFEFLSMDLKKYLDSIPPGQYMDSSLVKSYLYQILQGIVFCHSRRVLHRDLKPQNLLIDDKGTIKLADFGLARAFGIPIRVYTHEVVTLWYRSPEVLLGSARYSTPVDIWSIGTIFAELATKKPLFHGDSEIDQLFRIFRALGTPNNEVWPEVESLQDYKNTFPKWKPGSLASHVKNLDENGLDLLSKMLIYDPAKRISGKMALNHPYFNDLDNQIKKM

[4] = biological target: T2, Serine/threonine-protein kinase Chk1 (Homo sapiens) (UniProt O14757); test: Inhibition of CHK1 at 10 uM by HTRF assay relative to control; in short: as §1
T2 sequence (whole entry): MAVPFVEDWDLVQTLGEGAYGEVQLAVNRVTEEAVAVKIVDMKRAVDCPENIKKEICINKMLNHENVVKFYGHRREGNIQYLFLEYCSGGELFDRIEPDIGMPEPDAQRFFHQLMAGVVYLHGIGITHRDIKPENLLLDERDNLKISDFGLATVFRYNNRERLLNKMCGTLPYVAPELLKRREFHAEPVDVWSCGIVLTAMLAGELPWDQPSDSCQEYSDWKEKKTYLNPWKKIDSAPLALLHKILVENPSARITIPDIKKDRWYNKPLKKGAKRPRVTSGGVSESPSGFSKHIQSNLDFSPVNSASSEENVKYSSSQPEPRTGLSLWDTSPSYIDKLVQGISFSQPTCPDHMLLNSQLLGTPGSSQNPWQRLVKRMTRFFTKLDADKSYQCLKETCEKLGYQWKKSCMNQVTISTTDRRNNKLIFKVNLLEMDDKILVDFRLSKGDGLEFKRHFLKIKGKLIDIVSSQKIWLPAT

[5] = Inhibition of AMPKalpha at 10 uM by HTRF assay relative to control; in short: as §1
[6] = biological target: Rho-associated protein kinase 2 (Homo sapiens) (UniProt O75116); test: Inhibition of ROCK2 at 10 uM by HTRF assay relative to control; in short: as §1
Sequence of Rho-associated protein kinase 2 (Homo sapiens) (O75116 whole entry, looked up): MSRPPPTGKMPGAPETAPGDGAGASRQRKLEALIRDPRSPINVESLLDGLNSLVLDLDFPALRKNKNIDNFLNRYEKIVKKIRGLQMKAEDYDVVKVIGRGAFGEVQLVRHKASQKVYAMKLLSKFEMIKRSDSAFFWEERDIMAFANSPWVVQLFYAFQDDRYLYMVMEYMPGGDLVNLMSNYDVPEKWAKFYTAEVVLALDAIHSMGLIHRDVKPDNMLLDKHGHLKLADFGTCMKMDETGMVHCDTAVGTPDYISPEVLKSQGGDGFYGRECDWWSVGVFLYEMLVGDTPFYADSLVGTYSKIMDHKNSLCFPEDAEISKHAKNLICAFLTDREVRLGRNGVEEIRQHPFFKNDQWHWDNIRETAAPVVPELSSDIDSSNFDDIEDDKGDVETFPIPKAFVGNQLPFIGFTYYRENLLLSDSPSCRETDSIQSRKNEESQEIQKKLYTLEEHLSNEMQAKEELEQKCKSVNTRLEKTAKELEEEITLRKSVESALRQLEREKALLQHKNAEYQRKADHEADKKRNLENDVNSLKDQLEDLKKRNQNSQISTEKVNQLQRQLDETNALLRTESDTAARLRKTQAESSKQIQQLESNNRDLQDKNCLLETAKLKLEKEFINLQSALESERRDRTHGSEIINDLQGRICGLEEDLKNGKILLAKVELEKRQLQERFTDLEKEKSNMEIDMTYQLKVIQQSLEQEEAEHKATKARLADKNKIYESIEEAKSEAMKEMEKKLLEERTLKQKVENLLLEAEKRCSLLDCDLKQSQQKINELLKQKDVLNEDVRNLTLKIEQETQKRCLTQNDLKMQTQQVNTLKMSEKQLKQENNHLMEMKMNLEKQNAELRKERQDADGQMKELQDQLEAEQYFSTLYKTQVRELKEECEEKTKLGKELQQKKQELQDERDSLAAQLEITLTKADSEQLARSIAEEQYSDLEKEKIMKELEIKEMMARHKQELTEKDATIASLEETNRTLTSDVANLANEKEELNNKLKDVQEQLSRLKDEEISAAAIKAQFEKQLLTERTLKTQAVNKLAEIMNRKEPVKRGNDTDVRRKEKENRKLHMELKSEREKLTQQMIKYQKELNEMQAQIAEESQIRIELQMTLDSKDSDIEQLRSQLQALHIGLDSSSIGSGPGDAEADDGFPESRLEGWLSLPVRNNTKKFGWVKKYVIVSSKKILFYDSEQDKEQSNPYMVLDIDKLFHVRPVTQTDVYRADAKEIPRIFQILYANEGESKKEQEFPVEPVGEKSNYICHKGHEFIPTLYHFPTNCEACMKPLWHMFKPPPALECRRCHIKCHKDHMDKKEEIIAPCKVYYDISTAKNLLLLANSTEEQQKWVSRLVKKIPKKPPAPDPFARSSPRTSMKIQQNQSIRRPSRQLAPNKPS

[7] = Inhibition of PKA at 10 uM by HTRF assay relative to control; in short: as §1
[8] = biological target: RAC-alpha serine/threonine-protein kinase (Homo sapiens) (UniProt P31749); test: Inhibition of AKT1/PKBalpha at 10 uM by HTRF assay relative to control; in short: as §1
[9] = biological target: Tyrosine-protein kinase Lck (Homo sapiens) (UniProt P06239); test: Inhibition of Lck at 10 uM by HTRF assay relative to control; in short: as §1
Sequence of Tyrosine-protein kinase Lck (Homo sapiens) (P06239 2-509 limits assumed): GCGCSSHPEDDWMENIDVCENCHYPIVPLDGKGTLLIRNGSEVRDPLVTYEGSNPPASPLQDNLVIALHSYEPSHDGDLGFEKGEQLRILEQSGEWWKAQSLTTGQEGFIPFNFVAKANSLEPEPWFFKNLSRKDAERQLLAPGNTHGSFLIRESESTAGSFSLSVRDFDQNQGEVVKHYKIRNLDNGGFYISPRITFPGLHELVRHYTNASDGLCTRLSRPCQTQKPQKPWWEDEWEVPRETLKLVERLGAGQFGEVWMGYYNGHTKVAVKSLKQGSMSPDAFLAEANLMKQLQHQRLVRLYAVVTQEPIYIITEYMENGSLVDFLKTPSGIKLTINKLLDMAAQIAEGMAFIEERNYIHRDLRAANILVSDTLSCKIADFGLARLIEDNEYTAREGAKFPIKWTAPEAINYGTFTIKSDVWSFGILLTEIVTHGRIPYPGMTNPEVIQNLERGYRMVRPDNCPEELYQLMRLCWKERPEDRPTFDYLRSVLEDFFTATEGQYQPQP

[10] = biological target: Platelet-derived growth factor receptor beta (Homo sapiens) (UniProt P09619); test: Inhibition of PDGFRbeta at 10 uM by HTRF assay relative to control; in short: as §1
Sequence of Platelet-derived growth factor receptor beta (Homo sapiens) (P09619 whole entry): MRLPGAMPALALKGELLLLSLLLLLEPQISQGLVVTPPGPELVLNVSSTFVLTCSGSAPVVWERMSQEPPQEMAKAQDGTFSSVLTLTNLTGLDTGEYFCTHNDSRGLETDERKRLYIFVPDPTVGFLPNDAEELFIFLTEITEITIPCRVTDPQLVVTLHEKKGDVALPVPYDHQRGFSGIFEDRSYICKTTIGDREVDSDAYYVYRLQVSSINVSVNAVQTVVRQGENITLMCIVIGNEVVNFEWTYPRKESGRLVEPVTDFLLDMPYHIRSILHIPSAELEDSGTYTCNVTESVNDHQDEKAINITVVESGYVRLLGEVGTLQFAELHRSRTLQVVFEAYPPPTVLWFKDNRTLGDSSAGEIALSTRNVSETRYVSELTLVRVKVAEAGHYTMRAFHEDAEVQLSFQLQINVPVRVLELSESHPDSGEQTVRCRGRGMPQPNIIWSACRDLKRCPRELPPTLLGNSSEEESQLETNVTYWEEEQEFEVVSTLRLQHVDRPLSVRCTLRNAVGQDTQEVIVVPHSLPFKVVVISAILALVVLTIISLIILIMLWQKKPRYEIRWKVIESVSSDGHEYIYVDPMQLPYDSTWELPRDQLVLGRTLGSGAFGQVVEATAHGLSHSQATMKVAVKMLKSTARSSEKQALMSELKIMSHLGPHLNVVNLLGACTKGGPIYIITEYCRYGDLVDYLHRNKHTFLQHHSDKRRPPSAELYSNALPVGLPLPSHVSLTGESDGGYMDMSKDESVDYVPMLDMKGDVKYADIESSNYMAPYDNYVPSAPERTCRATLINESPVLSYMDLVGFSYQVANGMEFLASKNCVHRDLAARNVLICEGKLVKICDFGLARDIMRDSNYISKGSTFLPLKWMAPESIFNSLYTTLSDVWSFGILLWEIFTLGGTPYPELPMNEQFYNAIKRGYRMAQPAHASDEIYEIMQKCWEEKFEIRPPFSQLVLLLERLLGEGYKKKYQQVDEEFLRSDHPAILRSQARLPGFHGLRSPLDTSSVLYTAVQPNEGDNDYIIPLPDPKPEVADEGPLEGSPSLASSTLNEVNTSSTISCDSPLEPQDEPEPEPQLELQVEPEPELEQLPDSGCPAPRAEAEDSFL

Sequence of Insulin-like growth factor 1 receptor (Homo sapiens) (P08069 31-736 limits assumed): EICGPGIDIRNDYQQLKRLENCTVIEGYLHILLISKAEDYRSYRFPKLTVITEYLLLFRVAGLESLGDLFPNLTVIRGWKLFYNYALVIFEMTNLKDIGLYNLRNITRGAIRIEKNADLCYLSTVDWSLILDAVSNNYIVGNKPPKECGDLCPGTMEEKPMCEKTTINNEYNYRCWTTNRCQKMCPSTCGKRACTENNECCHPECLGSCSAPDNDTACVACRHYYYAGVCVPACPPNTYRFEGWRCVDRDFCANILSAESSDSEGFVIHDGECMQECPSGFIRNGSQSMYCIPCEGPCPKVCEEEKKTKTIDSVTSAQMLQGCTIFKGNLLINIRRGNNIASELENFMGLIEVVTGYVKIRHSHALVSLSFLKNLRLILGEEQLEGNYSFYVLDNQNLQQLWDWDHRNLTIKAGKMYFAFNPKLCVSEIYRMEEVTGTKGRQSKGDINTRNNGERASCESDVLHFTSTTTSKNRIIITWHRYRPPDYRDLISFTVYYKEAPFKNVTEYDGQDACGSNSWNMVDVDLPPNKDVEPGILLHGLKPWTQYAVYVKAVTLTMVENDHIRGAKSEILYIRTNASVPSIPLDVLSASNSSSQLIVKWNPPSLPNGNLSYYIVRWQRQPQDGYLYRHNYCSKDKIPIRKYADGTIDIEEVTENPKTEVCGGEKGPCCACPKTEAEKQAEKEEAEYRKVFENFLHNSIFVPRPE
Sequence of Insulin-like growth factor 1 receptor (Homo sapiens) (P08069 741-1367 limits assumed): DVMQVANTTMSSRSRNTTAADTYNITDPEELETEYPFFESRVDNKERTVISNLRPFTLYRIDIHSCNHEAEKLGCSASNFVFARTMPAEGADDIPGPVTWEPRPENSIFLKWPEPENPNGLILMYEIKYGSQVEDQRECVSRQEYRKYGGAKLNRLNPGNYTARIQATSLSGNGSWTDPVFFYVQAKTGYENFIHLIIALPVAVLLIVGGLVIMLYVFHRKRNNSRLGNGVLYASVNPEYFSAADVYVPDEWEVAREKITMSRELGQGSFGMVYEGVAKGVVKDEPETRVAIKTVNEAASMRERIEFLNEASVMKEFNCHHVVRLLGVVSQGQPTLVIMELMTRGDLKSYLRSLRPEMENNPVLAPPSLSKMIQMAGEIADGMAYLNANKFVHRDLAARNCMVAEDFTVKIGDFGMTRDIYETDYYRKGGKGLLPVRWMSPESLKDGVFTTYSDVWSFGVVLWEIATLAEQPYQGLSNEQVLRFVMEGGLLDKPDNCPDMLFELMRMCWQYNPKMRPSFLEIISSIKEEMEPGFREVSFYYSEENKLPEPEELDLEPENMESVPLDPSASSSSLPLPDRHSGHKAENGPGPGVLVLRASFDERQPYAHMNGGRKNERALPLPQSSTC

inhibition [1] [%] | inhibition [2] [%] | inhibition [3] [%] | inhibition [4] [%] | inhibition [5] [%] | inhibition [6] [%] | inhibition [7] [%] | inhibition [8] [%] | inhibition [9] [%] | inhibition [10] [%] | Structure (SMILES)
0 | 0 | 0 | 6 | 10 | 0 | 0 | 0 | 0 | 5 | CN(C)CC(C)(C)CNC(=O)[C@@H]1CCCN1c1nccc(Nc2ccccc2)n1
0 | 0 | 0 | 0 | 0 | 0 | 6 | 0 | 0 | 0 | Nc1nc(Nc2ccccc2)cc(N2CCC(C(=O)NCCc3ccccn3)CC2)n1
0 | 0 | 0 | 3 | 6 | 1 | 1 | 0 | 0 | 14 | Nc1nc(Nc2ccc3ncsc3c2)cc(N2CCC[C@H]2C(=O)NCCc2cccc(I)c2)n1
95 | 18 | 5 | 7 | 72 | 29 | 12 | 0 | 100 | 99 | CN(C)CC(C)(C)CNC(=O)c1cccc(Nc2nccc(Nc3ccc4ncsc4c3)n2)c1
0 | 0 | 0 | 1 | 0 | 0 | 0 | 1 | 0 | 5 | CN(CCc1ccccn1)C(=O)[C@@H]1CCCN1c1nccc(Nc2ccccc2)n1
0 | 0 | 0 | 2 | 9 | 1 | 0 | 2 | 0 | 8 | O=C(NC1Cc2ccccc2C1)c1cccc(Nc2ccnc(N3CCN(c4ccccc4)CC3)n2)c1
87 | 5 | 1 | 5 | 17 | 5 | 0 | 0 | 45 | 93 | Cc1cccc(Nc2nccc(Nc3cccc(C(=O)N(C)CCc4ccccn4)c3)n2)c1
0 | 0 | 0 | 4 | 49 | 7 | 2 | 1 | 22 | 30 | O=C(COc1ccccc1)N1CCN(c2nccc(Nc3ccc4ncsc4c3)n2)CC1
7 | 0 | 0 | 2 | 20 | 2 | 1 | 0 | 0 | 6 | Nc1nc(Nc2ccc3ncsc3c2)cc(N2CCC[C@H]2C(=O)N[C@@H](CO)c2ccccc2)n1

More lines, now with the values behind:

Structure (SMILES) | inhibition [1] [%] | inhibition [2] [%] | inhibition [3] [%] | inhibition [4] [%] | inhibition [5] [%] | inhibition [6] [%] | inhibition [7] [%] | inhibition [8] [%] | inhibition [9] [%] | inhibition [10] [%]
Cc1cccc(N(C)c2cc(Nc3cccc(C(=O)N(CC(C)C)CC(C)C)c3)ncn2)c1 | 0 | 0 | 0 | 0 | 0 | 0 | 2 | 0 | 0 | 9
Cc1cccc(Nc2nccc(Nc3cccc(C(=O)NCc4ccc(N(C)C)cc4)c3)n2)c1 | 0 | 0 | 0 | 6 | 8 | 4 | 0 | 1 | 0 | 24
COc1ccc(NC(=O)Cc2ccc(Nc3cc(N(C)c4cccc(C)c4)ncn3)cc2)cn1 | 6 | 0 | 0 | 4 | 2 | 0 | 0 | 0 | 0 | 22
Cc1cccc(N(C)c2cc(Nc3cccc(C(=O)NCc4ccc(N(C)C)cc4)c3)ncn2)c1 | 0 | 4 | 0 | 1 | 0 | 0 | 0 | 0 | 0 | 13
O=C(c1nc(SCc2ccc(Cl)cc2)n2ccccc12)N1CCN(c2cc(Nc3cccc(Br)c3)ncn2)CC1 | 0 | 0 | 8 | 5 | 5 | 0 | 1 | 0 | 0 | 10
O=C(CN1CCN(c2ncnc3c2CN(Cc2ccccc2)CC3)CC1)Nc1cc(F)ccc1F | 0 | 0 | 0 | 0 | 0 | 0 | 0 | 0 | 0 | 5
Cc1cccc(CN2CCN(c3cc(N(C)c4cccc(C)c4)ncn3)CC2)c1 | 0 | 0 | 0 | 0 | 4 | 1 | 0 | 5 | 0 | 6
CC(=O)CCCCC(=O)N1CCN(c2nccc(Oc3cccc(C)c3)n2)CC1 | 0 | 0 | 0 | 4 | 9 | 0 | 0 | 0 | 0 | 4
Cc1cc(C(=O)N2CCN(c3ncnc4c3CN(Cc3ccccc3)CC4)CC2)c(C)n1C | 0 | 0 | 0 | 3 | 0 | 0 | 0 | 0 | 0 | 5
Cc1cccc(N(C)c2cc(Nc3cccc(C(=O)NCc4ccncc4)c3)ncn2)c1 | 0 | 0 | 7 | 3 | 0 | 0 | 0 | 0 | 9 | 33
Cc1cccc(Nc2nccc3c2CN(C(=O)c2cc(C)n(C)c2C)CC3)c1 | 0 | 0 | 0 | 3 | 1 | 0 | 0 | 0 | 0 | 5
Cc1cccc(Oc2ccnc(N3CCN(CC(=O)Nc4cccc5c4CCCC5)CC3)n2)c1 | 0 | 0 | 0 | 5 | 0 | 0 | 5 | 1 | 0 | 6
Cc1cccc(N(C)c2cc(Nc3cccc(C(=O)N4CCCC5CCCCC54)c3)ncn2)c1 (stereo not given) | 0 | 0 | 0 | 2 | 1 | 0 | 0 | 6 | 0 | 5
CN(C)c1ccc(C(=O)N2CCN(c3ncnc4c3CN(Cc3ccccc3)CC4)CC2)c2ccccc12 | 0 | 0 | 0 | 4 | 0 | 0 | 0 | 4 | 0 | 4
Cc1ccc(CN2CCN(c3nccc(C(C#N)c4ccccn4)n3)CC2)cc1 (stereo not given) | 0 | 0 | 0 | 8 | 7 | 0 | 0 | 0 | 0 | 14
Cc1cccc(N(C)c2cc(N3CCN(CC(=O)Nc4nc(-c5ccccc5)cs4)CC3)ncn2)c1 | 6 | 0 | 0 | 1 | 14 | 0 | 0 | 0 | 0 | 7
